From ChEMBL document CHEMBL4184175, “Design, synthesis and biological evaluation of novel indole-xanthendione hybrids as selective estrogen receptor modulators” (Bioorg Med Chem, 2018) come the findings set out here.

Activity calls are given as the source filed them. No cut-off for these calls is given here.

Data set [1] concerns T47D. Put plainly: Antiproliferative activity against human T47D cells after 48 hrs by MTT assay. (In general: Tetrazolium dyes change colour on reduction, which living cells bring about.)
In data set [2] the test system is PBMC. Kind of data set: Cytotoxicity against human PBMC assessed as reduction in cell viability at 100 uM after 48 hrs by MTT assay. In kind it is cell-based. Summed up:
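PBMCs isolated from human whole blood after RBC lysis, kept in RPMI-1640 with 10% FBS at 37 °C, 5% CO2; about 10^4 cells/well. MTT read-out as for T47D: 48 h exposure in FBS-free medium, MTT 0.5 mg/ml for 4 h, acidified DMSO, absorbance 570/620 nm, viability versus control.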

Data set [3] has as its target T1, Estrogen receptor (Homo sapiens, UniProt P03372).
T1 sequence (P03372 whole entry): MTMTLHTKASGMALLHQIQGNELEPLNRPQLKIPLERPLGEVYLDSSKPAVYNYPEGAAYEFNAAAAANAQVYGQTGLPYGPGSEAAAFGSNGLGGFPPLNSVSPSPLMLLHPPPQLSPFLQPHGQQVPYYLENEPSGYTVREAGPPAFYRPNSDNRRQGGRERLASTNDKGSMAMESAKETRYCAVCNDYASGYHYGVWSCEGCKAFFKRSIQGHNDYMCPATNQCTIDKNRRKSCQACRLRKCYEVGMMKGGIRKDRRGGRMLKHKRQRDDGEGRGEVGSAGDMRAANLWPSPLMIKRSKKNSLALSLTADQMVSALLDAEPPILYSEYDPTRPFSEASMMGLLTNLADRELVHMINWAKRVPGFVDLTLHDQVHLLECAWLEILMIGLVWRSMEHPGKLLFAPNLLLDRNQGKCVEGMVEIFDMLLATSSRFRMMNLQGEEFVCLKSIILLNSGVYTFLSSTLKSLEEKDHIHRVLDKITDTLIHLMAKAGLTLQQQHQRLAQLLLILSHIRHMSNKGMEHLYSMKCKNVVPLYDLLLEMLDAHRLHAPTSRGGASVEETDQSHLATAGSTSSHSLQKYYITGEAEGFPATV
Kind of data set: Displacement of Fluormone-tagged ES2 from human recombinant ERalpha after 2 hrs by fluorescence polarization assay.

The target in data set [4] is T2, Estrogen receptor (Homo sapiens) (UniProt P03372).
T2 sequence (whole entry): T1 sequence (P03372 whole entry)
Kind of data set: Displacement of Fluormone-tagged ES2 from human recombinant ERalpha up to 1000 nM after 2 hrs by fluorescence polarization assay. The gist of the method: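 Fluorescence polarization competition: DMSO serial dilutions of compound mixed 1:1 with human recombinant ER-α/Fluormone complex, at least 2 h at room temperature protected from light; excitation 535 nm, emission 590 nm. Controls: buffer with 4% DMSO (maximum), oestradiol (minimum), free tracer. Percent inhibition fitted by nonlinear regression; IC50 = half displacement of bound ligand.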
A general note: In fluorescence polarisation assays a small probe gives low polarisation when free and higher when bound to something large.

Data set [5] relates to MCF7. Kind of data set: Antiproliferative activity against human MCF7 cells. In kind it is functional.
The target in data set [6] is T2, Estrogen receptor (Homo sapiens). Put plainly: Binding affinity to ERalpha in human T47D cells assessed as downregulation of ERalpha mRNA level at 15 uM after 482 hrs by RT-PCR assay relative to control. To be noted: in the assay text read “48 hrs” for “482 hrs”. In kind it is cell-based. The gist of the method: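 T47D treated with 15 µM for 48 h; total RNA extracted with TRIzol, quality checked, converted to cDNA. ER-α amplified with gene-specific primers alongside GAPDH as loading control; products run on 1.2% agarose with EtBr and quantified by densitometry, normalised to GAPDH, relative to untreated cells; three independent experiments.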

Data set [7] relates to T47D. Kind of data set: Downregulation of ERalpha protein level in human T47D cells at 15 uM after 48 hrs by Western blot method relative to control. In kind it is functional. The gist of the method:
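T47D cells grown in RPMI-1640 with 10% heat-inactivated FBS at 37 °C, 5% CO2, then exposed to 15 uM for 48 h. Lysis in modified RIPA (50 mM Tris-HCl pH 7.4, 1% NP-40, protease inhibitors); protein measured by Bradford. 50 ug run on 10% SDS-PAGE, then nitrocellulose. Rabbit anti-ER-alpha (HC-20) at 4 °C overnight, HRP secondary, ECL. Densitometry normalised to beta-actin versus untreated cells; three experiments.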

Data set [8] can be described thus: Drug uptake in human T47D cell cytosol at 15 uM after 24 hrs by DAPI staining based confocal laser scanning microscopic method. In kind it is ADME, subcellular.
Data set [9] is described as follows: Drug uptake in human T47D cell nucleus at 15 uM after 24 to 48 hrs by DAPI staining based confocal laser scanning microscopic method. In kind it is ADME, subcellular.
The nature of data set [10]: Drug uptake in human T47D cell plasma membrane at 15 uM after 24 hrs by DAPI staining based confocal laser scanning microscopic method. In kind it is ADME, cell membranes.

Usually IC50 stands for the point on the concentration scale where inhibition reaches its midpoint. Consider `O=C1CCC2=C1C(c1cc3ccccc3n1Cc1ccccc1)C1=C(CCC1=O)O2`, for which the 50% inhibitory concentration (IC50) was 25 µM in [1] and 0.0512 µM in [3]. The Activity entry in data set [2] was “Non-Toxic”.
The corresponding values for `CC1CC(=O)C2=C(C1)OC1=C(C(=O)CCC1(C)C)C2c1cc2ccccc2n1Cc1ccccc1` (stereo unspecified) are 20.9 µM, 0.356 µM and “Non-Toxic”.
On to `CC1(C)CCC(=O)C2=C1OC1=C(C(=O)CCC1(C)C)C2c1cc2ccccc2n1Cc1ccccc1`, for which, in data set [4], the inhibition entry was “inactive”. Besides, the Activity result in data set [2] is “Non-Toxic”.
For the molecule `CC1(C)CC(=O)C2=C(C1)OC1=C(C(=O)CCC1(C)C)C2c1cc2ccccc2n1Cc1ccccc1` (stereo unspecified), the values for the IC50 in data set [1] and in [3] were 19.3 µM and 0.587 µM, respectively. For the same molecule, the Activity entry in data set [2] is listed as “Non-Toxic”.
Regarding `O=C1CC(c2ccccc2)CC2=C1C(c1cc3ccccc3n1Cc1ccccc1)C1=C(CC(c3ccccc3)CC1=O)O2` (stereo unspecified), the inhibition entry in data set [4] was “inactive”. Besides, in data set [2], the Activity result is on record as “Non-Toxic”.
Molecule `CC/C(=C(\c1ccccc1)c1ccc(OCCN(C)C)cc1)c1ccccc1` [TAMOXIFEN] gave an Activity in data set [5] of 10 µg/mL.
In the case of `CC1(C)CC(=O)C2=C(C1)OC1=C(C(=O)CCC1)C2c1cc2ccccc2n1Cc1ccccc1` (stereo unspecified), the IC50 in data set [1] came to 23.5 µM; in data set [3], 0.0184 µM. Further, the Activity result in [2] is “Non-Toxic”.
For `CC1CC(=O)C2=C(C1)OC1=C(C(=O)CC(C)(C)C1)C2c1cc2ccccc2n1Cc1ccccc1` (stereo unspecified), the IC50 was 19.8 µM in data set [1] and 0.0266 µM in data set [3]. Moreover, in data set [2], the Activity entry is given as “Non-Toxic”.
`CC1(C)CCC(=O)C2=C1OC1=C(C(=O)CCC1)C2c1cc2ccccc2n1Cc1ccccc1` (stereo unspecified): the results for the IC50 in data set [1] and in data set [3] were 16.5 µM and 0.055 µM, respectively. For the same molecule, the Activity in data set [6] was 54.3%; in data set [7] it was 32.18%; in [2], “Non-Toxic”. Besides, the Drug uptake result is on record as “Active” in [8] and “Not Active” in [9].
As for `O=c1[nH]c2c(c(=O)[nH]1)C(c1cc3ccccc3n1Cc1ccccc1)c1c([nH]c(=O)[nH]c1=O)O2`, the IC50 in data set [1] came out at 22.1 µM; in data set [3] it was 0.0611 µM. In [2], the Activity entry is given as “Non-Toxic”.
The molecule `Cc1c(-c2ccc(O)cc2)n(Cc2ccc(OCCN3CCCCCC3)cc2)c2ccc(O)cc12` [BAZEDOXIFENE] displayed an IC50 in data set [1] of 16.4 µM.
For `CC1CC(=O)C2=C(C1)OC1=C(C(=O)CC(C)C1)C2c1cc2ccccc2n1Cc1ccccc1` (stereo unspecified), in data set [2], the Activity result is listed as “Non-Toxic”. Moreover, the IC50 in [3] was 0.482 µM.
Consider `CC1CC(=O)C2=C(C1)OC1=C(C(=O)CCC1)C2c1cc2ccccc2n1Cc1ccccc1` (stereo unspecified), for which the IC50 worked out at 17.9 µM in data set [1] and 0.0166 µM in data set [3]. Also, the Activity was 29.7% in [6], 31.06% in [7] and “Non-Toxic” in data set [2]. Moreover, the Drug uptake entry in data set [9] is recorded as “Not Active”; in data set [10], “Active”.
For `CC1(C)CC(=O)C2=C(C1)OC1=C(C(=O)CC(C)(C)C1)C2c1cc2ccccc2n1Cc1ccccc1`, the figures for the IC50 in data set [1] and in data set [3] were 24.6 µM and 0.0608 µM, respectively. Also, the Activity result in [2] was “Non-Toxic”.
Take `CC1(C)CC(=O)C2C(C1)Oc1ccc3ccccc3c1C2c1ccc(O)cc1` (stereo unspecified): the Activity in data set [5] was 6.7 µg/mL.
In the case of `Oc1nc(S)nc2c1C(c1cc3ccccc3n1Cc1ccccc1)c1c(O)nc(S)nc1O2`, the inhibition result in [4] was “inactive”. In data set [2], the Activity entry is given as “Non-Toxic”.
